Data on eight compounds can be found in ChEMBL document CHEMBL2390836, “Synthesis and antitumor activities of naturally occurring oleanolic acid triterpenoid saponins and their derivatives” (Eur J Med Chem, 2013).

pIC50: −log10 of the molar value.

Holding throughout (assay type): functional, cell-based
One assay deals with A-375. The assay is described as follows: Cytotoxicity against human A375 cells after 72 hrs by sulforhodamine B assay. The settings on record: A-375, 72 h. An outline of the steps: (§1)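 Cells seeded in 96-well plates and exposed in triplicate to a concentration gradient at 37 °C for 72 h. Total protein staining with sulforhodamine B was the read-out. IC50 was calculated by the Logit method from at least three independent experiments.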
For orientation: In SRB staining, fixed cells bind dye roughly in proportion to their protein.

Another assay concerns A549. The assay is described as follows: Cytotoxicity against human A549 cells after 72 hrs by sulforhodamine B assay. Particulars: A549, 72 h. The gist of the method: as §1
For the next assay, the system named is HL-60. The assay is described as follows: Cytotoxicity against human HL60 cells after 72 hrs by MTT assay. The settings on record: HL-60, 72 h. An outline of the steps: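 HL-60 human promyelocytic leukemia cells were plated in 96 wells and treated in triplicate with graded concentrations at 37 °C for 72 h. Viability was read by MTT reduction. IC50 was obtained by the Logit method from at least three independent experiments.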
For orientation: Tetrazolium dyes change colour on reduction, which living cells bring about.

Usually pIC50 stands for −log10 of the IC50, conventionally taken in molar units. A low value points to a large IC50.

For `C[C@@H]1O[C@@H](O[C@H]2[C@H]3OC(c4ccccc4)OC[C@H]3O[C@@H](O[C@H]3CC[C@]4(C)[C@H]5CC=C6[C@@H]7CC(C)(C)CC[C@]7(C(=O)O)CC[C@@]6(C)[C@]5(C)CC[C@H]4C3(C)C)[C@@H]2O[C@@H]2O[C@@H](C)[C@H](O)[C@@H](O)[C@H]2O)[C@H](O)[C@H](O)[C@H]1O` (some centres undefined), the pIC50 in the assay on A-375, with A549 and with HL-60 was below 4.70 in each case.
Turning to `C[C@@H]1O[C@@H](O[C@@H]2[C@@H](O)[C@H](C)O[C@@H](O[C@H]3[C@H](O[C@H]4CC[C@]5(C)[C@H]6CC=C7[C@@H]8CC(C)(C)CC[C@]8(C(=O)O)CC[C@@]7(C)[C@]6(C)CC[C@H]5C4(C)C)OC[C@@H](O)[C@@H]3O)[C@@H]2O)[C@H](O)[C@H](O)[C@H]1O`, the pIC50 with A-375 is 5.08; in the assay on A549, 4.79; in the assay with HL-60, 5.03.
For `C[C@@H]1O[C@@H](O[C@H]2[C@H](O[C@H]3CC[C@]4(C)[C@H]5CC=C6[C@@H]7CC(C)(C)CC[C@]7(C(=O)O)CC[C@@]6(C)[C@]5(C)CC[C@H]4C3(C)C)OC[C@@H](O)[C@@H]2O)[C@H](O)[C@H](O)[C@H]1O` the same measures were 5.30, 4.97 and 5.44.
In the same order, the values of `C[C@@H]1O[C@@H](O[C@H]2[C@H](O[C@H]3CC[C@]4(C)[C@H]5CC=C6[C@@H]7CC(C)(C)CC[C@]7(C(=O)O)CC[C@@]6(C)[C@]5(C)CC[C@H]4C3(C)C)O[C@H](CO)[C@@H](O)[C@@H]2O)[C@H](O)[C@H](O)[C@H]1O` are 4.94, 4.63 and 4.89.
Regarding `CC1(C)CC[C@]2(C(=O)O)CC[C@]3(C)C(=CC[C@@H]4[C@@]5(C)CC[C@H](O[C@@H]6O[C@H](CO)[C@H](O)[C@H](O)[C@H]6O[C@@H]6O[C@H](CO)[C@@H](O)[C@H](O)[C@H]6O)C(C)(C)[C@@H]5CC[C@]43C)[C@@H]2C1`, the figures for the pIC50 with A-375, with A549 and in the assay on HL-60 were 5.01, 4.75 and 5.00, respectively.
In the case of `C[C@@H]1O[C@@H](O[C@H]2[C@H](O[C@H]3CC[C@]4(C)[C@H]5CC=C6[C@@H]7CC(C)(C)CC[C@]7(C(=O)O[C@@H]7O[C@H](CO[C@@H]8O[C@H](CO)[C@@H](O)[C@H](O)[C@H]8O)[C@@H](O)[C@H](O)[C@H]7O)CC[C@@]6(C)[C@]5(C)CC[C@H]4C3(C)C)OC[C@@H](O)[C@@H]2O)[C@H](O)[C@H](O[C@@H]2OC[C@@H](O)[C@H](O)[C@H]2O)[C@H]1O`, the pIC50 in the assay on A-375, with A549 and with HL-60 was below 4.70 throughout.
For `C[C@@H]1O[C@@H](O[C@H]2[C@H](O[C@H]3CC[C@]4(C)[C@H]5CC=C6[C@@H]7CC(C)(C)CC[C@]7(C(=O)O)CC[C@@]6(C)[C@]5(C)CC[C@H]4C3(C)C)O[C@H](CO)[C@@H](O)[C@@H]2O[C@@H]2O[C@@H](C)[C@H](O)[C@@H](O)[C@H]2O)[C@H](O)[C@H](O)[C@H]1O`, the pIC50 in the assay on A-375, with A549 and in the assay with HL-60 was below 4.70 in each case.
Consider `CC[C@@]1(O)C(=O)OCc2c1cc1n(c2=O)Cc2cc3cc(O)ccc3nc2-1` [HYDROXYCAMPTOTHECIN], for which the pIC50 with A-375 was 6.82; in the assay with A549, 6.25; in the assay on HL-60 it was 6.60.
